Hits are enriched below; roughly 3.5% of the tested compounds scored in any of these assays.
RGS4 inh: RGS4 inhibitors, primary screen, cell-based, HEK293 M3R inducible RGS4, calcium flux | Regulator of G-protein signaling 4 (Homo sapiens), P49798 | Fluo-4 calcium flux; hits give high values; triggered by carbachol at its EC20 | B-score at 10 µM | 310,000 compounds, 0.45% hits | AID 463165, 2010;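 active = B-score, a plate-corrected calcium signal, over three deviations above library mean, with baseline fluorescence within five deviations of library mean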;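 also: RGS4 expression induced by doxycycline in cells with stable M3 receptor; B-score is computed from the integrated fluorescence ratio over baseline after carbachol; higher B-score means a larger calcium signal and so more RGS4 inhibition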
Target sequence (P49798 whole entry, looked up): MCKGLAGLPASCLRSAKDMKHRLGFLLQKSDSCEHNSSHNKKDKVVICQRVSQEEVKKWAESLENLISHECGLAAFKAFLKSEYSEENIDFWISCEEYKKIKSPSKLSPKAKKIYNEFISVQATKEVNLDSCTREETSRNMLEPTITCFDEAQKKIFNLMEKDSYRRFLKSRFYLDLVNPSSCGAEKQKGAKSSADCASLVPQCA
RGS4 act: RGS4 potentiators or activators, primary screen, cell-based, HEK293 M3R inducible RGS4, calcium flux; carbachol calcium flux Fluo4; hits give low values; B-score at 10 µM; 310,000 compounds, 0.92% hits; AID 463111, 2010;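 active = B-score of the integrated calcium signal more than 4 SD below the library mean, with starting fluorescence not abnormally high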;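 also: negative B-score means reduced calcium response which marks RGS4 activation or potentiation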
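Test system: HEK293 cells with stable M3R and inducible RGS4; also added: carbachol at ECmax as muscarinic agonist stimulus; schedule: dye loading 30 min 37 °C, buffer rest 30 min RT; technique: kinetic calcium fluorescence imaging with Fluo4-AM dye, 2 µM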
MrgX1 allo act: positive allosteric modulators of MrgX1, primary screen, HEK293 cells, Fluo-4 calcium flux. Mas-related G-protein coupled receptor member X1 (Homo sapiens), Q96LB2. FDSS; hits give high values. B-score at 10 µM. 310,000 compounds, 0.63% hits;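 active = plate-corrected calcium response at least 3 library SD above typical, normal starting fluorescence, not activating the receptor alone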;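 also: compound read alongside a low EC10 to EC30 dose of BAM8-22 agonist; peak minus trough fluorescence over baseline measured at the second addition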
Target sequence (Q96LB2 whole entry, looked up): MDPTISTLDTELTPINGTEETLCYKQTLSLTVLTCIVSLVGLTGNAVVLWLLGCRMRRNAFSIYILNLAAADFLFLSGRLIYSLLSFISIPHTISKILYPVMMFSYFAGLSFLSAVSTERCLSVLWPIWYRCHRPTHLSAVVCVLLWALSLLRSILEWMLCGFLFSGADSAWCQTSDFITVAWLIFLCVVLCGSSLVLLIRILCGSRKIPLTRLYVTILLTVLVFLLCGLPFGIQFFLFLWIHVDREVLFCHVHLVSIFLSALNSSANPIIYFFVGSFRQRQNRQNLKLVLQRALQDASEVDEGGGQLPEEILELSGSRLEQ
MrgX1 antagonist: antagonists of human MrgX1 receptor, primary screen, HEK293 cells, Fluo-4 calcium flux. Mas-related G-protein coupled receptor member X1 (Homo sapiens), Q96LB2. AID 588676, 2011. B-score at 10 µM. 310,000 compounds, 1.3% hits. BAM8-22 antagonism; hits give low values;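 active = calcium-response B-score plate-corrected more than 3 library SD below zero, starting fluorescence within 5 deviations, no agonist response on first addition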;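 also: peak minus trough fluorescence over baseline after final BAM8-22 challenge near maximal dose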
MrgX1 agonist: agonists of human MrgX1 receptor, primary screen, HEK293 cells, Fluo-4 calcium flux; Mas-related G-protein coupled receptor member X1 (Homo sapiens), Q96LB2; Fluo-4 calcium fluorescence, agonist mode; hits give high values; B-score at 10 µM; 310,000 compounds, 0.44% hits; AID 588627, 2011;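 active = calcium response B-score plate-corrected fluorescence ratio at least 3 library SD, with starting fluorescence B-score inside 5 SD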
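Assay system: MrgX1-expressing HEK293 cells / Amount: fifteen thousand cells per well / Doses: test compound in the initial addition of three / Timing: cells plated overnight, dye loaded 0.5 h 37 °C, 0.5 h room temperature / Technique: kinetic calcium dye fluorescence, Fluo-4 NW / Control set: positive and negative controls per plate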
MrgX1 ag reconf: MrgX1 receptor agonists, duplicate retest, confirmation, HEK293 cells, Fluo-4 calcium flux. shares compounds with MrgX1 agonist. Fluo-4 calcium fluorescence, FDSS. activation, % at 10 µM. 600 compounds, 78% hits;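 active = calcium signal rise, corrected for plate position, at least 3 library SD high, with starting brightness within 5 such deviations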
HEK293 Ca flux: nonspecific calcium signal in parental HEK293, confirmation, counter-screen for MrgX1 antagonist project, parental HEK293 cells, Fluo-4 calcium flux; shares compounds with MrgX1 antagonist; Fluo-4 calcium fluorescence, FDSS; fluorescence ratio F(max-min)/F0 at 10 µM; 4,000 compounds, 2% hits; AID 624111, 2012;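 active = duplicate-averaged calcium fluorescence ratio at least three times the standard deviation of buffer wells, a nonspecific response in parental cells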
HEK293 Ca counter: calcium response in parental HEK293 cells, primary screen, counter-screen for MrgX1 allosteric activator project, cell-based, Fluo-4 calcium flux, duplicate | shares compounds with MrgX1 antagonist | Fluo-4 fluorescence ratio; hits give high values | fluorescence ratio F(max-min)/F0 at 10 µM | 4,000 compounds, 0.4% hits | AID 624114, 2012;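 active = calcium fluorescence ratio, averaged over duplicates, at least 3 SD of the buffer-well ratio, meaning a nonspecific response in receptor-free cells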;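 also: untransfected parental HEK293 lacking MrgX1 used as counterscreen for MrgX1 allosteric activators; fluorescence change taken during the second addition on a kinetic imager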
HEK293 Ca cntr2: calcium response in parental HEK293 cells, primary screen, counter-screen for MrgX1 agonist project, cell-based, Fluo-4 calcium flux, duplicate, agonist mode. shares compounds with MrgX1 antagonist. Fluo-4 calcium fluorescence (FDSS); hits give high values. fluorescence ratio F(max-min)/F0 at 10 µM. 4,000 compounds, 8.7% hits. AID 624115, 2012;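 active = calcium fluorescence ratio at least three times the spread of buffer wells, meaning a non-specific response in parental cells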
A number is an active result; . = inactive; / = no result shown.

SMILES	RGS4 inh	RGS4 act	MrgX1 allo act	MrgX1 antagonist	MrgX1 agonist	MrgX1 ag reconf	HEK293 Ca flux	HEK293 Ca counter	HEK293 Ca cntr2
NC1=NC2=C(CCCC2)C2(CCCCC2)S1	.	.	.	.	31.5	160.4%	.	.	.
C=CCOC(=O)C1=C(C)OC(N)=C(C#N)C1c1ccccc1F (configuration not stated)	.	.	.	.	27	173%	.	.	.
O=C(CNCC1CCCCC1)Nc1ccc(OC(F)(F)F)cc1	.	.	.	.	106	416%	.	.	52
O=C(NNC(=O)c1cc(Br)c(Br)s1)c1csc(N2CCOCC2)n1	.	.	.	.	.	/	/	/	/
Cc1cc(OC(=O)c2ccccc2)n(CCC#N)n1	.	.	.	.	38	195%	.	.	.
O=C1CCCN1CCCNC(=S)Nc1ccccc1	.	.	.	.	.	/	/	/	/
Cc1cc(S(=O)(=O)N2CCCC(C)C2)ccc1-n1cnnn1 (configuration not stated)	.	.	.	.	.	/	/	/	/
Cc1ccc(-n2c(CCC(=O)O)ccc2-c2cccs2)cc1C	.	.	.	.	29	216%	.	.	.
Cc1ccc(Cl)cc1NC(=O)CC(O)(C(F)(F)F)C(F)(F)F	.	.	.	.	29.4	196.0%	.	.	46.9
Cc1csc(NC(=O)c2cc(=O)[nH]c3ccc(S(=O)(=O)N4CCOCC4)cc23)n1	.	.	.	.	54.8	265.9%	.	.	.
Cc1ccc[n+](CC(=O)Nc2ccc(N(C)C)cc2)c1	.	.	.	.	.	/	/	/	/
CC(/C=C1\SC(=S)N(NC(=O)c2ccc(C)cc2)C1=O)=C\c1ccccc1	.	.	.	.	.	/	/	/	/
O=C(NNC(=S)NC(=O)c1ccccc1[N+](=O)[O-])c1ccc(Cl)cc1Cl	.	.	.	.	71	218%	.	.	.
c1ccc(CNc2ncnc3scc(-c4cccs4)c23)nc1	.	.	.	.	27	160%	.	.	.
O=C(Nc1ccnn1C1CCN(Cc2cc3ccccc3[nH]2)CC1)C1CCOC1 (configuration not stated)	.	.	.	.	28.6	338.6%	.	.	73.3
O=C(O)CC(C(=O)O)n1nc(-c2ccccc2)cc1-c1ccccc1 (configuration not stated)	.	.	.	.	.	/	/	/	/
Cc1ccc(-n2nc(C)c3c2OC(N)=C(C#N)C3c2ccccc2F)cc1 (configuration not stated)	.	.	.	.	27	163%	.	.	.
Fc1cccc(Cl)c1CN1CCN(c2nc3ccccc3s2)CC1	.	.	.	.	31	224%	.	.	.
CCOC(=O)CC(=O)CSc1nc(-c2cccnc2)ccc1C#N	.	.	.	.	36.6	274.7%	.	.	65.7
COc1ccc(OC)c(/C=C2\SC(=S)N(Cc3cccnc3)C2=O)c1	.	.	.	.	.	/	/	/	/
c1ccc2c(c1)NC1(CCCC1)n1c-2nc2ccccc21	.	.	.	.	29	144%	.	.	.
COc1ccc(NC(=S)N(CCN2CCOCC2)C2CCN(C(C)=O)CC2)cc1Cl	.	.	.	.	69	.	.	.	.
CCn1ncc(/C=N\NC(=O)c2ccc3c(c2)c(C)c(C)n3Cc2ccccc2)c1C	.	.	.	.	.	/	/	/	/
Cc1ccc(N(CN2C(=O)C3C4CCC(C4)C3C2=O)C(=O)c2ccco2)cc1 (configuration not stated)	.	.	.	.	.	/	/	/	/
CN(C)S(=O)(=O)N1CCN(CC(O)COc2ccc3cc(Br)ccc3c2)CC1 (configuration not stated)	.	.	.	.	.	/	/	/	/
SMILES	RGS4 inh	RGS4 act	MrgX1 allo act	MrgX1 antagonist	MrgX1 agonist	MrgX1 ag reconf	HEK293 Ca flux	HEK293 Ca counter	HEK293 Ca cntr2
Clc1cccc(CSc2ncn(-c3ccccc3)n2)c1	.	.	.	.	.	/	/	/	/
CCCn1c(N2CCN(C(=O)Nc3ccccc3)CC2)nc2ccccc21	.	.	.	.	.	/	/	/	/
O=C(O)c1cccnc1SCC(=O)N1CCCc2ccccc21	.	.	.	.	36	.	.	.	.
Cc1nc2c(C(=O)N3CCN(C)CC3)cnn2c(C)c1Cc1ccc(Cl)cc1	.	.	.	.	.	/	/	/	/
CC1(c2ccc(OC(F)F)cc2)NC(=O)N(CC(=O)Nc2cccnc2Cl)C1=O (configuration not stated)	.	.	.	.	33	137%	.	.	47
CCc1cccc(C)c1NC(=S)N1CCCCC1c1cccnc1 (configuration not stated)	.	.	.	.	28	100%	.	.	48
O=[N+]([O-])c1ccc(O)c(C=Nc2ccc3c(c2)OCCO3)c1	.	.	.	.	.	/	/	/	/
CN(Cc1cccs1)C(=O)CCCc1c[nH]c2ccccc12	.	.	.	.	27	161%	.	.	.
COc1ccc(-c2[nH]c(-c3ccccc3)nc2SCC(=O)NC2CCCC2)cc1	.	.	.	.	29.4	207.9%	.	.	46.2
COC(=O)C/C=C/[C@@H](C)[C@@H](/C=N/O[C@@H](C)c1cn([C@H](CO)Cc2ccccc2)nn1)NS(=O)(=O)c1ccc(C)cc1	.	.	.	.	.	/	/	/	/
O=C(C1Cc2ccccc2CN1S(=O)(=O)c1ccc(F)cc1)N1CCCCC1 (configuration not stated)	.	.	.	.	33	243%	.	.	74
COc1ccc(CNC(=O)CSc2nc3ccc(N)cc3s2)cc1	.	.	.	.	.	/	/	/	/
Cc1nn(-c2ccccc2)c2c1C(c1ccc(F)cc1F)C(C#N)=C(N)O2 (configuration not stated)	.	.	.	.	27	183%	.	.	.
COc1ccc(C(=O)NC2CC2)cc1OC1CCN(Cc2ccccc2F)CC1	.	.	.	.	.	/	/	/	/
CCNc1nc(NC(C)C)nc(N(C#N)Cc2ccccc2)n1	.	.	.	.	42	185%	.	.	.
Cc1ccc(Cl)cc1N1CCN(C(=O)CN(c2ccccc2)S(=O)(=O)N(C)C)CC1	.	.	.	.	.	/	/	/	/
